Results pooled from the literature.
Each line is one published result; the experiments were not run side by side.
Target: 3-phosphoinositide-dependent protein kinase 1 (PDPK1, Homo sapiens, UniProt O15530)
Residues used in one study (O15530 1-556): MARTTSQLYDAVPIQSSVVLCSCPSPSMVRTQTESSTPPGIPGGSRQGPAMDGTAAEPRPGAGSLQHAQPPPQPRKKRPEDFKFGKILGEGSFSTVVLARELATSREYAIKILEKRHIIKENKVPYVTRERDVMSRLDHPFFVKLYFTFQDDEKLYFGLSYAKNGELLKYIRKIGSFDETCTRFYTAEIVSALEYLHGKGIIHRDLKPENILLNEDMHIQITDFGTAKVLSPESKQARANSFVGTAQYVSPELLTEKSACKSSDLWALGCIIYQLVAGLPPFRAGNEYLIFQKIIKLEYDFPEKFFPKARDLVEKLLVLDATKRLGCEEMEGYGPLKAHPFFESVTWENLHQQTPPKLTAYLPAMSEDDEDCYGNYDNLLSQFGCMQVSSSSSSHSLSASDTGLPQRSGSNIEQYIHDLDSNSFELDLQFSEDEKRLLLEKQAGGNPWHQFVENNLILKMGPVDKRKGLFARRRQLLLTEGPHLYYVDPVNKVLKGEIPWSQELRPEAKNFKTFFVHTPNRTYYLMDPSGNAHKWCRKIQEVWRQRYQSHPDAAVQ

C[C@@]1(Cc2ccc(C#N)cc2)C(=O)N(c2cc(Cl)cc(Cl)c2)c2ncc(C(=O)NC3(c4nc(C5CCC5)no4)CC3)n21
remaining binding (cell-free assay; competition with immobilised ligand; 1 µM): 100%

CC1CCCN1c1nccc(-c2cnn3ncccc23)n1 (stereo not drawn)
remaining binding (binding; 1 µM): 89%

COc1cc2ncnc(Nc3ccc(F)c(Cl)c3)c2cc1OCCCN1CCOCC1
remaining binding (cell-free assay; competition with immobilised ligand; 0.1 µM): 100%

Cc1cnn2ncc(-c3ccnc(N(C)C)n3)c2c1
remaining binding (binding; 1 µM): 100%

CNC(=O)[C@@H]1CC[C@@H](n2c(-c3ccc4cnccc4c3)nc3ccc(C(=O)NCc4cccc(C(N)=O)c4)cc32)C1
remaining binding (binding; competition with immobilised ligand; 1 µM): 51%

O=C(Nc1cccnn1)N1CCC(=Cc2cccc(Oc3ccc(C(F)(F)F)cn3)c2)CC1
remaining binding (cell-free assay; competition with immobilised ligand; 1 µM): 85%

C[C@@H](c1ccc(-n2cnc3c(N)ncnc32)cc1)N1CCc2nn(C)c(Cc3ccccc3)c2C1=O
remaining binding (binding; competition with immobilised ligand; 0.1 µM): 100%

Cc1c(-c2ccccc2)oc2c(C(=O)OCCN3CCCCC3)cccc2c1=O
remaining binding (cell-free assay; competition with immobilised ligand; 10 µM): 100%

N#Cc1ccccc1CSc1nnc2c(n1)[nH]c1ccccc12
remaining binding (binding; competition with immobilised ligand; 10 µM): 91%

C[C@H](c1ccc(F)cc1)N(Cc1cccc(C(=O)O)c1)C(=O)c1cnc2ccccc2c1
remaining binding (cell-free assay; competition with immobilised ligand; 1 µM): 100%

Cc1ccc(NC(=O)c2ccc(CN3CCN(C)CC3)cc2)cc1Nc1nccc(-c2cccnc2)n1
remaining binding (cell-free assay; competition with immobilised ligand; 10 µM): 100%

C[C@@H]1CCN(c2nccc(-c3cnn4ncccc34)n2)C1
remaining binding (binding; 1 µM): 89%

CCN(CC)CCNC(=O)c1c(C)[nH]c(/C=C2\C(=O)Nc3ccc(F)cc32)c1C
remaining binding (cell-free assay; competition with immobilised ligand; 10 µM): 39%

O=C(c1ccc(Nc2ncc(Cl)c(-c3cc4ccccc4s3)n2)cc1)N1CCC(N2CCCC2)CC1
remaining binding (binding; competition with immobilised ligand; 1 µM): 78%

CCN(CC)Cc1cc(Nc2ccnc3cc(Cl)ccc23)ccc1O
remaining binding (cell-free assay; competition with immobilised ligand; 0.1 µM): 100%

O=C(NCCCN1CCOCC1)c1ccc(Nc2nccc(-c3cc4ccccc4s3)n2)cc1
remaining binding (binding; competition with immobilised ligand; 1 µM): 99%

CS(=O)(=O)CCNCc1ccc(-c2ccc3ncnc(Nc4ccc(OCc5cccc(F)c5)c(Cl)c4)c3c2)o1
remaining binding (cell-free assay; competition with immobilised ligand; 0.1 µM): 100%

Cc1c(C(=O)O)cc(-c2ccc(C3CCNCC3)cc2)c2ccc(-c3ccc(C(F)(F)F)cc3)cc12
remaining binding (binding; competition with immobilised ligand; 1 µM): 100%

C[C@@H]1CN(c2ccc3ncc(-c4ccc5[nH]nc(C6CC6)c5c4)n3n2)C[C@H](C)O1
remaining binding (binding; competition with immobilised ligand; 50 nM): 100%

O=C(Nc1c[nH]nc1C(=O)NC1CCNCC1)c1cc(F)cc(F)c1
remaining binding (binding; competition with immobilised ligand; 1 µM): 90%

O=C(NC[C@@H]1[C@H]2CN(C(=O)OCc3cc(C(F)(F)F)cc(C(F)(F)F)c3)C[C@@H]12)c1ccc2[nH]nnc2c1
remaining binding (cell-free assay; competition with immobilised ligand; 1 µM): 96%

O=C(NCCCN1CCOCC1)c1ccc(Nc2ncc(Cl)c(-c3ccc(Cl)s3)n2)cc1
remaining binding (binding; competition with immobilised ligand; 1 µM): 100%

COc1ccc2c(c1)O[C@@H](c1ccc(OC)c(OC)c1)C[C@H]2NC(=O)C1(c2ccc3c(c2)OC(F)(F)O3)CC1
remaining binding (cell-free assay; competition with immobilised ligand; 1 µM): 100%

Nc1ncc2c(n1)-c1c([nH]c3ccc(C#CC4CC4)cc13)CCCC2
remaining binding (binding; competition with immobilised ligand; 1 µM): 91%

CN(C)c1nccc(-c2cnc3ncccn23)n1
remaining binding (binding; 1 µM): 100%

CC(C)(C)c1ccc(-c2nc(CBr)nn2-c2cccc(O)c2)cc1
remaining binding (cell-free assay; competition with immobilised ligand; 10 µM): 89%

CN(C)C(=O)Cn1cc(-c2nc([C@@](C)(c3ccc(-c4cnc(N)nc4)cc3)C3CC3)no2)cn1
remaining binding (cell-free assay; competition with immobilised ligand; 1 µM): 99%

N[C@@H]1CCN(c2nccc(-c3cnn4ncccc34)n2)C1
remaining binding (binding; 1 µM): 96%

CN1CC[C@H](c2c(O)cc(O)c3c(=O)cc(-c4ccccc4Cl)oc23)[C@H](O)C1
remaining binding (cell-free assay; competition with immobilised ligand; 10 µM): 100%

CN(C)c1nccc(-c2cnn3ncccc23)n1
remaining binding (binding; 1 µM): 100%

Cc1nc(Nc2ncc(C(=O)Nc3c(C)cccc3Cl)s2)cc(N2CCN(CCO)CC2)n1
remaining binding (cell-free assay; competition with immobilised ligand; 0.1 µM): 100%

CS(=O)(=O)NCC[C@H](NC(=O)c1cncc2c1cnn2-c1ccc(F)cc1)c1ccnc(S(C)(=O)=O)c1
remaining binding (cell-free assay; competition with immobilised ligand; 1 µM): 100%

CN(CCCC(F)(F)F)c1nccc(-c2cnn3ncccc23)n1
remaining binding (binding; 1 µM): 100%
